# Test results from ChEMBL document CHEMBL3421595, “Design and Synthesis of New α-Naphthoflavones as Cytochrome P450 (CYP) 1B1 Inhibitors To Overcome Docetaxel-Resistance Associated with CYP1B1 Overexpression” (J Med Chem, 2015).
# How the values were obtained:
# MCF7 [1] = test: Cytotoxicity against human MCF7 cells after 48 hrs by MTT assay; type: functional, cell-based; conditions: MCF7, 48 h
# Summary of the method: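 MCF-7 cells grown in RPMI-1640 with 10% FBS at 37 °C, 5% CO2 and subcultured every 3 days at 1:5. Standard MTT assay with a 48 h exposure to freshly prepared docetaxel. Five concentrations per plate, four replicate wells each, three replicate plates. Viability is percent surviving cells relative to control. IC50 is the average of three parallel experiments.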
# MCF7 [2] = test: Cytotoxicity against human MCF7 cells over-expressing CYP1B1 after 48 hrs by MTT assay; type: functional, cell-based; conditions: MCF7, 48 h
# Summary of the method: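 CYP1B1-expressing MCF-7 (MCF-7/1B1) made by exposing parental cells to 10 nM TCDD for 96 h, with daily renewal of medium containing fresh 10 nM TCDD. Standard MTT assay, 48 h exposure to docetaxel alone or combined with a CYP1B1 inhibitor (5 or 10 μM). Wells with inhibitor alone (10 μM) served as negative control. Five concentrations, four replicate wells each, three plates.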
# MCF7 [3] = test: Resistance index, ratio of IC50 for human MCF7 cells over-expressing CYP1B1 to IC50 for human MCF7 cells; type: functional
structure (smiles),measurement,setting,value
CC(=O)O[C@@]12CO[C@@H]1C[C@H](O)[C@@]1(C)C(=O)[C@H](O)C3=C(C)[C@@H](OC(=O)[C@H](O)[C@@H](NC(=O)OC(C)(C)C)c4ccccc4)C[C@@](O)([C@@H](OC(=O)c4ccccc4)[C@H]21)C3(C)C.O.O.O [DOCETAXEL],IC50,MCF7 [1],27.6 µM
same,IC50,MCF7 [2],140 µM
same,Ratio IC50,MCF7 [3],5
